Results collected from several papers.
Compare with care: the assays were run in different laboratories.
KIT: Mast/stem cell growth factor receptor Kit (KIT, Homo sapiens, UniProt P10721)
KIT D816V: Mast/stem cell growth factor receptor Kit (KIT, Homo sapiens, UniProt P10721, D816V)

Compound	target	assay	conditions	endpoint	result
COc1ncccc1-c1cnn2ccc(N3CCN(C(=O)OC(C)C)CC3)nc12	KIT	binding, competition with immobilised ligand	1 µM	remaining binding	84%
O=c1[nH]c2ccccc2n1C1CCN(Cc2ccc(-c3[nH]c4cc5ncnc5cc4nc3-c3ccccc3)cc2)CC1	KIT	cell-free assay	0.5 µM	remaining signal	91.7%
C#Cc1n[nH]c2c(-c3cn(C(C)c4ccccn4)c(=O)[nH]c3=O)cc(F)cc12 (centres unmarked)	KIT	enzyme activity, inhibitor	1 µM	inhibition	-6.3%
Cn1cncc1[C@@](O)(COc1ccc(C#N)cc1-c1ccc(OC(F)(F)F)cc1)c1ccc(C#N)cc1	Mast/stem cell growth factor receptor Kit (KIT, Homo sapiens, UniProt P10721, A829P)	cell-free assay, competition with immobilised ligand	1 µM	remaining binding	100%
Cc1nn(C)cc1-c1nc2c(N3CCN(Cc4ccc(Cl)cc4)CC3)c(Cl)cnc2[nH]1	KIT D816V	binding, competition with immobilised ligand	1 µM	remaining binding	9.2%
C=CC(=O)Nc1cccc(CN2C(=O)N(c3c(Cl)c(OC)cc(OC)c3Cl)Cc3cnc(NCCCCN(CC)CC)nc32)c1	KIT	binding, competition with immobilised ligand	10 µM	remaining binding	1.2%
COCc1c(-c2cc3cc(C)cc(OC)c3s2)c2c(N)ncnn2c1CN1CCNC(=O)C1	Mast/stem cell growth factor receptor Kit (KIT, Homo sapiens, UniProt P10721, L576P)	cell-free assay, competition with immobilised ligand	1 µM	inhibition	93.1%
Cn1cc(-c2cccc(N3CCc4c(sc5c4CC(C)(C)C5)C3=O)c2CO)cc(Nc2ccncn2)c1=O	KIT	enzyme activity, inhibitor	1 µM	inhibition	-11%
Nc1ncc(-c2nc(N3CCOCC3)nc(N3CCOCC3)n2)c(C(F)F)n1	KIT D816V	binding, competition with immobilised ligand	10 µM	remaining binding	58%
C#Cc1n[nH]c2c(-c3cn([C@@H](C)c4ccccc4)c(=O)[nH]c3=O)cc(F)cc12	KIT	enzyme activity, inhibitor	0.1 µM	inhibition	0.1%
Cn1cc(-c2cc(F)cc(N3CCn4c(cc5c4CCCC5)C3=O)c2CO)cc(Nc2ccc(N3CCN(C4COC4)CC3)cn2)c1=O	KIT	enzyme activity, inhibitor	0.1 µM	inhibition	5%
